# Measurements taken from paper PMC12642897 (Journal of Enzyme Inhibition and Medicinal Chemistry, 2025).
# Tests used:
# PTP1B [1] = biological target: T1, PTP1B (Homo sapiens, UniProt P18031); assay: PTP1B enzyme kinetic analysis; assay type: biochemical; conditions: for Ki: PTP1B Ki value, secondary plot
# T1 sequence (P18031 1-435): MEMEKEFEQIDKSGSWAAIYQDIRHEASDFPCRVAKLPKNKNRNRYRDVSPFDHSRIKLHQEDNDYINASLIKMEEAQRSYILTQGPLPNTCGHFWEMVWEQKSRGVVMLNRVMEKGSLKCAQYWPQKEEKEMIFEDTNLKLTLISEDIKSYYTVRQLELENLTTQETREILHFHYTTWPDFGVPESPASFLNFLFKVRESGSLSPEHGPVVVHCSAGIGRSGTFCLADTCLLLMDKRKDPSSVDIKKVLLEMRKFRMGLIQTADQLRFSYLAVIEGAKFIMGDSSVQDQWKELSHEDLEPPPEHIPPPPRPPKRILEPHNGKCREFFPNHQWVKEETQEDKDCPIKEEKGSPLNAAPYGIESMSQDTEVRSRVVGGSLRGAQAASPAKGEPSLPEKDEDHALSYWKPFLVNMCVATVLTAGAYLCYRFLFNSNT
# Procedure, shortened: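 Human recombinant PTP1B in 50 mM citrate buffer (pH 6.0) with 0.1 M NaCl, 1 mM EDTA and 1 mM DTT. Test compound at 2, 4, 10 and 12 µM was crossed with p-NPP at 0.5, 1 and 2 mM. Enzyme plus inhibitor preincubated 10 min at 37 °C, then substrate added for 20 min at 37 °C. NaOH stop, A405. Lineweaver–Burk for mode; secondary plots for Kic/Kiu.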
# [2] = biological target: α-glucosidase enzyme from Saccharomyces cerevisiae (Saccharomyces cerevisiae, UniProt P53341); assay: α-Glucosidase inhibition assay; assay type: biochemical
# Chain of α-glucosidase enzyme from Saccharomyces cerevisiae (P53341 whole entry): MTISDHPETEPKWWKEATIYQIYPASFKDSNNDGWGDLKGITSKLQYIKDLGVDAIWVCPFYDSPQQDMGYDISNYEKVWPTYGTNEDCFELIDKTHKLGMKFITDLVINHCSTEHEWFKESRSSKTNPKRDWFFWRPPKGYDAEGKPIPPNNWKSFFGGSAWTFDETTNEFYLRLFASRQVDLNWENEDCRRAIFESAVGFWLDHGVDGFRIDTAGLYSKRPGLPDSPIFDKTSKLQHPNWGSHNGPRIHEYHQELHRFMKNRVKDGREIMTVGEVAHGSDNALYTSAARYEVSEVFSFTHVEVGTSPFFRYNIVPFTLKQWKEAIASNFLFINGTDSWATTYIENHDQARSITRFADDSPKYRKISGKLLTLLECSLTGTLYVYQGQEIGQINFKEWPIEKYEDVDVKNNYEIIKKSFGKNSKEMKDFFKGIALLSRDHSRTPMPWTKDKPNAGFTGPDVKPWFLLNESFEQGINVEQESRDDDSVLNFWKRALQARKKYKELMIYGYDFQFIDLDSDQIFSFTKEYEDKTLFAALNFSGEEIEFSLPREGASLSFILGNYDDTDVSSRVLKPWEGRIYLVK
# α-glucosidase = α-glucosidase (Saccharomyces cerevisiae, UniProt P53341); assay: α-Glucosidase enzyme kinetic analysis; assay type: biochemical; conditions: Lineweaver–Burk plot
# Chain of α-glucosidase (P53341 whole entry): as above
# Procedure, shortened: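 Yeast (S. cerevisiae) α-glucosidase in phosphate buffer, pH 6.8. p-NPG at 0.625, 1.25 and 2.5 mM was crossed with four concentrations of each test compound (sets of 7–40, 20–80 or 2–12 µM). Incubated 10 min at 37 °C, stopped with 0.2 M Na₂CO₃, read at 405 nm. Lineweaver–Burk plots assign inhibition mode.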
# PTP1B [3] = biological target: T1, PTP1B; assay: PTP1B inhibition assay; assay type: biochemical; conditions: PTP1B IC50, isolated compounds and positive control; tested 1 to 100 µM
# rat sucrase = conditions: read-out: IC50 against rat sucrase; ref 44 (Barber's review); cited from earlier work
# rat maltase = conditions: read-out: IC50 against rat maltase; ref 44 (Barber's review); cited from earlier work
PTP1B Inhibition type (PTP1B [1]; Lineweaver–Burk plot),Ki (PTP1B [1]; Kic),Ki (PTP1B [1]; Kiu),IC50 [2],α-glucosidase potency relative to acarbose ([2]; ratio of IC50 values),α-glucosidase Inhibition type (α-glucosidase),IC50 (PTP1B [3]),Compound,IC50 (rat sucrase),IC50 (rat maltase)
mixed-type,12.2 µM,5.5 µM,3.4 ± 0.2 µM,over 70 times,Uncompetitive,8 ± 1.1 µM,"O=c1oc(-c2ccc(O)c(O)c2)cc2cccc(O)c12 [Compound 12, Thunberginol A]",,
,,,,,,,O=c1c(O)c(-c2ccc(O)c(O)c2)oc2cc(O)cc(O)c12 [quercetin],> 400 µM,281 µM
